These results are taken from publication PMC2884008 (Chemistry & biology, 2010).

“Also recorded” adds a separate entry of the source. Read-outs that look alike come from different tables or passages of the source. Bounds are passed on as bounds.

The target of one data set is T1, p300 HAT (Homo sapiens, UniProt Q09472, DEL1529-1560/M1652G).
T1 sequence (Q09472 with tags, fused parts or gaps DEL1529-1560/M1652G limits assumed): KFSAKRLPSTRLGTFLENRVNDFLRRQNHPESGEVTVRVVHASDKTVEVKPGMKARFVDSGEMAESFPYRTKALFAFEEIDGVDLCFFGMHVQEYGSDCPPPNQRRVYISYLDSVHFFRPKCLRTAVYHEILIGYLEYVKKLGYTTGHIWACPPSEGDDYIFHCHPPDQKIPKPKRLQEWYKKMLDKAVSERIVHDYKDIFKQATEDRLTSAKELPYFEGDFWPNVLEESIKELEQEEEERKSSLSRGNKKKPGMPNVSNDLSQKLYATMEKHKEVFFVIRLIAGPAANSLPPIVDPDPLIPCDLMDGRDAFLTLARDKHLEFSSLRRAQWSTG
The data set is described as follows: direct radioactive 14C-acetyl-CoA transfer p300 HAT assay. The format is biochemical. Particulars: for p300 HAT inhibition, in words: analogs compared with C646.

Data set [1] has as its system C3H 10T1/2 mouse fibroblasts. The data set is described as follows: histone acetylation in mouse cells, western blots of SDS and acid-urea gels. In kind it is cell-based. The essentials:
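C3H 10T1/2 fibroblasts were grown in DMEM/10% FCS at 37°C, 6% CO2, then made quiescent in 0.5% FCS for 18–20 h. TSA at 33 nM was added for the final 30 min where used. Histones were acid-extracted, run on SDS and acid-urea gels and western blotted.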

The test system of data set [2] is immortalized murine fibroblast cell line, NIH3T3. The data set is described as follows: 3H-thymidine incorporation in NIH3T3. The note with it: 20 μM. The format is cell-based.
The test system of the next data set is WM983A cells. The data set is described as follows: global histone H3 acetylation in WM983A cells by western blotting. The note with it: 6 h, increasing concentrations. The format is cell-based, human.
In the next data set the test system is WM983A. The data set is described as follows: cell cycle analysis by propidium iodide FACS, WM983A. Particulars: 20 μM, 24 h. The format is cell-based, human. Put shortly:
(§1)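 Cells were exposed to 20 μM test compound or DMSO for 24 h. More than 10^6 cells were fixed in 70% ethanol at 4°C for ≥2 h, rehydrated in PBS and stained 20 min at 37°C with PI in 0.1% Triton X-100/PBS containing RNase A. DNA content was read by flow cytometry, and the S-phase fraction was taken as the read-out.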

Data set [3] addresses PCAF histone acetyltransferase (Homo sapiens, UniProt Q92831). The data set is described as follows: coupled spectrophotometric PCAF assay. Particulars: compound at 10 μM. In kind it is biochemical.
The subject of a further data set is p300 HAT mutant T1411A. The data set is described as follows: C646 inhibition of p300 HAT mutant T1411A. The format is biochemical. Particulars: Ki = IC50/(S/Km+1).
The target of data set [4] is MOZ histone acetyltransferase (Homo sapiens, UniProt Q92794). The data set is described as follows: direct radioactive HAT assay with hMOZ. The format is biochemical. Particulars: compound at 10 μM. The essentials: (§2)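 Enzyme: Rtt109/Vps75 70 ng, yGcn5 15 ng, SAS 300 ng, hMOZ 1 μg. After 10 min at 30°C, reactions were started with 20 μM 12C/14C-AcCoA (1:1) and run 2–4 min. Product was resolved by Tris-Tricine SDS-PAGE and quantified by autoradiography. Duplicates.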

The next data set concerns p300 HAT mutant W1466F. The data set is described as follows: C646 inhibition of p300 HAT mutant W1466F. The format is biochemical. The note with it: Ki = IC50/(S/Km+1).
The nature of data set [5]: thiol adduct formation by NMR and chromatography. In kind it is physicochemical. Particulars: buffer conditions of the enzyme assay.
For the next data set, the system named is p300 HAT mutant Y1467F. The data set is described as follows: C646 inhibition of p300 HAT mutant Y1467F. Particulars: Ki = IC50/(S/Km+1). In kind it is biochemical.
Data set [6] deals with three melanoma and three non-small cell lung cancer lines. The data set is described as follows: 3H-thymidine incorporation in cancer cell line panel. The format is cell-based, human. The note with it: 24 h. The essentials:
(§3)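 Melanoma lines were grown in DMEM and NSCLC lines in RPMI 1640, both with 10% FBS, pen-strep and L-glutamine. About 5000 cells/well at ~60% sub-confluence were attached at 37°C, then exposed 24 h with DMSO at 0.2% in every condition. 3H-thymidine was added at 10 μCi/ml final for 5 h; cells were harvested onto filters and counted. Triplicates; counts normalized to pre-treatment counts.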

Data set [7] deals with GCN5 histone acetyltransferase (Saccharomyces cerevisiae, UniProt Q03330). The data set is described as follows: direct radioactive HAT assay with yeast GCN5. The format is biochemical. The note with it: compound at 10 μM. Put shortly:
as §2

A further data set has as its system melanoma line WM983A. The data set is described as follows: 3H-thymidine incorporation in WM983A. In kind it is cell-based, human. The note with it: 24 h. The essentials: as §3
The test system of another data set is melanoma line WM35. The data set is described as follows: 3H-thymidine incorporation in WM35. Particulars: C646 10 μM or Lys-CoA-Tat 25 μM, 24 h. The format is cell-based, human. Put shortly: as §3
In data set [8] the target is Sas histone acetyltransferase (Saccharomyces cerevisiae, UniProt P40963). The data set is described as follows: direct radioactive HAT assay with SAS complex. In kind it is biochemical. The note with it: compound at 10 μM. Put shortly:
as §2

In another data set the test system is lung cancer line H23. The data set is described as follows: 3H-thymidine incorporation in H23. In kind it is cell-based, human. The note with it: C646 10 μM or Lys-CoA-Tat 25 μM, 24 h. The essentials: as §3
Another data set relates to p300 HAT mutant R1410A. The data set is described as follows: C646 inhibition of p300 HAT mutant R1410A. In kind it is biochemical. The note with it: Ki = IC50/(S/Km+1).
For another data set, the system named is WM35. The data set is described as follows: cell cycle analysis by propidium iodide FACS, WM35. Particulars: 20 μM, 24 h. In kind it is cell-based, human. The essentials:
as §1

Data set [9] deals with Rtt109 histone acetyltransferase (Saccharomyces cerevisiae, UniProt Q07794). The data set is described as follows: direct radioactive HAT assay with Rtt109/Vps75 complex. The format is biochemical. The note with it: compound at 10 μM. The essentials: as §2
The target in data set [10] is serotonin N-acetyltransferase (Ovis aries, UniProt Q29495). The data set is described as follows: coupled spectrophotometric AANAT assay. In kind it is biochemical. The note with it: compound at 10 μM.
Data set [11] has as its system p300/CBP HAT. The data set is described as follows: p300 HAT inhibition, literature values. The format is biochemical. Particulars: Ki compared with C646.
The target in data set [12] is p300/CBP HAT. The note with it: read-out: Ki for p300/CBP HAT, cited from earlier work.

serotonin N-acetyltransferase, sequence (Q29495 whole entry): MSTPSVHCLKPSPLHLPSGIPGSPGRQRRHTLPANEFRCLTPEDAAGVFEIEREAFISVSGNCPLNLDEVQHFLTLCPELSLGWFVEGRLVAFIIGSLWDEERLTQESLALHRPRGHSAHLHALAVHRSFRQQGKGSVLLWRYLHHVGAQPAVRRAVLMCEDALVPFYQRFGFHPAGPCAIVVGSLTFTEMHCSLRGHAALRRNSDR
Sas histone acetyltransferase, sequence (P40963 whole entry): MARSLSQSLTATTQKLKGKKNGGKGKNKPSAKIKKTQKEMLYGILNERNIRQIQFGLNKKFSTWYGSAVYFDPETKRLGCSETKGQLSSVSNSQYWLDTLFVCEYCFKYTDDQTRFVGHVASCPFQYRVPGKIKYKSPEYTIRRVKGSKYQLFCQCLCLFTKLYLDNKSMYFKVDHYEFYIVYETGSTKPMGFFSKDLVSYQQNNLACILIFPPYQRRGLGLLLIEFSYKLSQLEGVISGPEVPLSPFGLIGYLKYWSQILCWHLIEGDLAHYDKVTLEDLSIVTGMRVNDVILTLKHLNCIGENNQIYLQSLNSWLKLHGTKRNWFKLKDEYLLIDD
Sas histone acetyltransferase, sequence (Q04003 whole entry partner): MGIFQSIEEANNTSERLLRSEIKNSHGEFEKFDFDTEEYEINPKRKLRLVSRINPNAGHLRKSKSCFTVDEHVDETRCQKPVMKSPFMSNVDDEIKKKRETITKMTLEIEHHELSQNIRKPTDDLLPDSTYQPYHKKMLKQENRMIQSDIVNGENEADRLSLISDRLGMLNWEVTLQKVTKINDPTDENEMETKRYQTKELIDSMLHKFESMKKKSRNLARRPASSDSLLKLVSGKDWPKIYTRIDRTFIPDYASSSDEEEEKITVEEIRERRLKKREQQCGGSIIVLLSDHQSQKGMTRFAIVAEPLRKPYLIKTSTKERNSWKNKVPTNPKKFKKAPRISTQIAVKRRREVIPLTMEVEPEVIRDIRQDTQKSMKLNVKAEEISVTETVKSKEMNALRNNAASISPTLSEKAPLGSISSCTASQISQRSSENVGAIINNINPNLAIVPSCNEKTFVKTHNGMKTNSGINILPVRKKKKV
Sas histone acetyltransferase, sequence (Q99314 whole entry partner): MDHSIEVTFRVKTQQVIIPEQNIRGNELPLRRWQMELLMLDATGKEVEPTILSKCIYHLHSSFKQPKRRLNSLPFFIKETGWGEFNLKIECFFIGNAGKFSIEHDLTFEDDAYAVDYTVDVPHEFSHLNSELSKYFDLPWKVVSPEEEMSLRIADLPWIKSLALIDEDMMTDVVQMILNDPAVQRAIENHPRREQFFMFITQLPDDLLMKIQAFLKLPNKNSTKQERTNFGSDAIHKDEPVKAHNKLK
MOZ histone acetyltransferase, sequence (Q92794 497-780 limits assumed): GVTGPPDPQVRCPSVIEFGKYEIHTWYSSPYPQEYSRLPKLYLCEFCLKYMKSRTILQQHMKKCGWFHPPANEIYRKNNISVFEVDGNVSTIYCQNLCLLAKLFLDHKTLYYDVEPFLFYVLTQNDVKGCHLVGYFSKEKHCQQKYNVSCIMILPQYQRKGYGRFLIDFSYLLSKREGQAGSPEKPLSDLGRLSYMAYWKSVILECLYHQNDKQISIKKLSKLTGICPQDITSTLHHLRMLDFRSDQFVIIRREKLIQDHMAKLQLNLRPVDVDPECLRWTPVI
GCN5 histone acetyltransferase, sequence (Q03330 whole entry): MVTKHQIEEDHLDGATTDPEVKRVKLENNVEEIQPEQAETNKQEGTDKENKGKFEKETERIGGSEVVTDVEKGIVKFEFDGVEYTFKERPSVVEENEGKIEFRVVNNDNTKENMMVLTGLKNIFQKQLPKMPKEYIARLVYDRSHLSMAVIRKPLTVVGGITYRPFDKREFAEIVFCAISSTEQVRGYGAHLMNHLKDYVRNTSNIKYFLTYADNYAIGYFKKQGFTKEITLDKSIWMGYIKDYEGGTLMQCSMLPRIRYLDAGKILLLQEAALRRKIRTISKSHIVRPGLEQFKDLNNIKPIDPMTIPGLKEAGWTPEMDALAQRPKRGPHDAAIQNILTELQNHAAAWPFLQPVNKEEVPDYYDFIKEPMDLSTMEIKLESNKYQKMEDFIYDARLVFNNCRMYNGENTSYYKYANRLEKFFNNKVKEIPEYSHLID
PCAF histone acetyltransferase, sequence (Q92831 493-658 limits assumed): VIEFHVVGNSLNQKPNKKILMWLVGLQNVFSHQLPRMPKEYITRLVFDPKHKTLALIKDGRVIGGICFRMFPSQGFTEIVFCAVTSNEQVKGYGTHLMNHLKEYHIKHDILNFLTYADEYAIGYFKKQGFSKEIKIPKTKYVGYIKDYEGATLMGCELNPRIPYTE
Rtt109 histone acetyltransferase, sequence (Q07794 whole entry): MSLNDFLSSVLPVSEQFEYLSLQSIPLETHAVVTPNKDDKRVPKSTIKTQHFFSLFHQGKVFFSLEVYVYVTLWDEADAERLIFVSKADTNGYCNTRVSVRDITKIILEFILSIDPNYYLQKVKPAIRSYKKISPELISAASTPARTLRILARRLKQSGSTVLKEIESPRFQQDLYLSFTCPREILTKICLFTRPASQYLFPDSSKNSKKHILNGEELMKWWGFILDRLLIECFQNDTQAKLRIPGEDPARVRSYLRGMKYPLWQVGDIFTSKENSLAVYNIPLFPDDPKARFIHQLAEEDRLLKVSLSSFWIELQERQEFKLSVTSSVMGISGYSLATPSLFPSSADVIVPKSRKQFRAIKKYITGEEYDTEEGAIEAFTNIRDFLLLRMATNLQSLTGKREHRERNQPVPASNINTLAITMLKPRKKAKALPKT
Rtt109 histone acetyltransferase, sequence (P53853 whole entry partner): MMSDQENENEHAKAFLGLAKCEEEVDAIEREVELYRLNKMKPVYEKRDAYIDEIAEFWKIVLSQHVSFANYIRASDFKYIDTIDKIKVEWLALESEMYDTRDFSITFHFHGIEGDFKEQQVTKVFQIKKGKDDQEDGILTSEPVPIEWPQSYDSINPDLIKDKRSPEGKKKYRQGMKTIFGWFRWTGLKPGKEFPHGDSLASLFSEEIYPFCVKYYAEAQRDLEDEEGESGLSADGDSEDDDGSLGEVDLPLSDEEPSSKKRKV

As to `CC1=NN(c2ccc(C(=O)O)cc2)C(=O)C1=Cc1ccc(-c2cc(C)c(C)cc2CO)o1` [Compound 6l], the “p300 HAT inhibition, in words” value on p300 HAT is on record as “substantial reduction in potency”.
`CC1=NN(c2cccc(C(=O)O)c2)C(=O)C1=Cc1ccc(-c2cc(C)c(C)cc2[N+](=O)[O-])o1` [Compound 6e]: the “p300 HAT inhibition, in words” value on p300 HAT is “well tolerated”.
With `COC(=O)c1ccc(N2N=C(C)C(=Cc3ccc(-c4cc(C)c(C)cc4[N+](=O)[O-])o3)C2=O)cc1` [Compound 6h], the “weakening of p300 inhibitory potency compared with C646” value at p300 HAT (relative IC50 referenced to C646) was greater than 15 fold.
Consider `CC1=NN(c2ccc(S(N)(=O)=O)cc2)C(=O)C1=Cc1ccc(-c2cc(C)c(C)cc2[N+](=O)[O-])o1` [Compound 6g], for which the “p300 HAT inhibition, in words” value at p300 HAT is “well tolerated”.
In the case of `CC(/C=C/C(=O)NO)=C\[C@@H](C)C(=O)c1ccc(N(C)C)cc1` [TSA, trichostatin A, reference compound], in data set [1] (TSA 33 nM, 30 min), the “H3 and H4 acetylation after HDAC inhibitor” value was “increased H3 and H4 acetylation”.
On to `CC1=NN(c2ccc(C(=O)O)cc2)C(=O)/C1=C\c1ccc(-c2cc(C)c(C)cc2[N+](=O)[O-])o1` [Compound C646], for which, in data set [2], the “3H-thymidine incorporation / cell proliferation” value was “not inhibited; also recorded: does not have a significant inhibitory effect”. In addition, the “global histone H3 acetylation” value in the data set on WM983A cells is reported as “dose-dependent reduction; also recorded: blocks H3 acetylation”. Further, the cell cycle effect result in the data set with WM983A and in the data set with WM35 was “G1-S cell cycle arrest; also recorded: decrease in %S phase” throughout. In addition, the “inhibition of PCAF” value in [3] is “less than 10%”. Moreover, the “increase of apparent Ki versus wild type p300” value in the data set on p300 HAT mutant T1411A was “at least 2 fold”; with p300 HAT mutant W1466F, 7 fold; in the data set on p300 HAT mutant Y1467F, “at least 2 fold”; in the data set with p300 HAT mutant R1410A it was “at least 2 fold”. Moreover, in data set [4], the “inhibition of MOZ” value was “less than 10%”. Besides, the “thiol adduct formation with DTT or beta-mercaptoethanol” value in [5] is “no evidence of reaction”. The results for the 3H-thymidine incorporation result (in data set [6] (C646 10 μM); with melanoma line WM35; in the data set on lung cancer line H23) were “capable of reducing; also recorded: Two out of three non-small cell lung adenocarcinoma cell lines demonstrate significant growth inhibition”, “quite susceptible” and “quite susceptible”, respectively. In addition, in [7], the “inhibition of GCN5” value is on record as “less than 10%”. In the data set with melanoma line WM983A (read-out: IC50 for 3H-thymidine incorporation), the IC50 was 10 to 20 µM. The “cell proliferation via 3H-thymidine incorporation” value in the data set with melanoma line WM983A (up to 20 μM) was “inhibits WM983A melanoma cell proliferation”. Further, the “inhibition of Sas” value in data set [8] is recorded as “less than 10%”. The “basal acetylation levels of H3 and H4” value in [1] (25 μM, 1-3 h, H3K9ac, H4K12ac) was “slightly diminished; also recorded: reduces histone H3 and H4 acetylation levels”. Moreover, in [1] (25 μM, 1-3 h before TSA (33 nM, final 30 min)), the “TSA-inducible acetylation of H3 and H4” value is reported as “virtually completely inhibits; also recorded: abrogates TSA-induced acetylation”. Besides, the “inhibition of Rtt109” value in data set [9] is “less than 10%”. Besides, the “inhibition of serotonin N-acetyltransferase” value in [10] is listed as “less than 10%”.
For the compound `CC1=NN(c2ccc(C(N)=O)cc2)C(=O)C1=Cc1ccc(-c2cc(C)c(C)cc2[N+](=O)[O-])o1` [Compound 6a], the “p300 HAT inhibition, in words” value at p300 HAT is “well tolerated”.
For `COc1ccc(C(=O)C2=C3OC(C)(C)[C@@H](CC=C(C)C)C[C@@]34C[C@@H](CC=C(C)C)C(C)(C)[C@@](CC=C(C)C)(C2=O)C4=O)cc1O` [LTK14], the “fold weaker than C646” value with p300/CBP HAT [11] was “about 12 fold”. Moreover, on p300/CBP HAT [12] (ref Mantelingu et al., 2007, Arif et al., 2009), the Ki is 5.1 µM.
As to `CC(=O)N[C@@H](CCCCNC(=O)CSCCNC(=O)CCNC(=O)[C@H](O)C(C)(C)COP(=O)(O)OP(=O)(O)OC[C@H]1O[C@@H](n2cnc3c(N)ncnc32)[C@H](O)[C@@H]1OP(=O)(O)O)C(N)=O` [Lys-CoA], the “fold more potent than C646” value in the data set on p300/CBP HAT [11] came out at 20 fold. Moreover, the Ki at p300/CBP HAT [12] (ref Lau et al., 2000) is 0.02 µM.
As to `COC(=O)c1cccc(N2N=C(C)C(=Cc3ccc(-c4cc(C)c(C)cc4[N+](=O)[O-])o3)C2=O)c1` [Compound 6i], on p300 HAT, the “p300 HAT inhibition, in words” value was “well tolerated”.
Regarding `CC1=NN(c2ccc(S(=O)(=O)O)cc2)C(=O)C1=Cc1ccc(-c2cc(C)c(C)cc2[N+](=O)[O-])o1` [Compound 6f], at p300 HAT, the “p300 HAT inhibition, in words” value is given as “well tolerated”.
In the case of “Ac-Asp-Asp-Asp-Asp-Tat [Ac-DDDD-Tat, reference compound]”, the “3H-thymidine incorporation, control compounds” value in data set [6] was “no effects”. Further, at p300 HAT, the “p300 HAT inhibition, in words” value is on record as “lack p300 inhibitory properties”.
